Data from PMC12248229 (PeerJ, 2025).

Legend:
Oatp1b2 = experiment: qRT-PCR mRNA expression in rat liver after 7 days of dosing; format: in vivo; settings: after multiple doses
How it was run: (§1)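 Rats (n = 6/group) gavaged daily for 7 days with test compound: 2.5 or 1 mg/kg in 0.5% CMC-Na, or 100 mg/kg in 0.5% CMC-Na with 5% DMSO. Liver and intestine harvested under chloral hydrate and stored at −80 °C. TRNzol RNA extraction; 1 μg RNA reverse-transcribed. qPCR: 95 °C 15 min, then 40 cycles of 95 °C 10 s/60 °C 32 s. […] reference; 2^−ΔΔCT.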

[1] = tested on: patients with chronic kidney disease; settings: diverse group of patients with chronic kidney disease, ref Fauchier, Fauchier & Angoulvant, 2021, Herrington et al., 2023, Santos-Gallego et al., Wanner et al., 2016; cited from earlier work
Ugt1a7 = experiment: qRT-PCR mRNA expression in rat liver and intestine after 7 days of dosing; format: in vivo; settings: after multiple doses
How it was run: as §1

in vivo = format: in vivo, Sprague-Dawley (SD) rats; settings: for half-life: t1/2, rats
P-gp = experiment: qRT-PCR mRNA expression in rat liver and intestine after 7 days of dosing; format: in vivo; settings: after multiple doses
How it was run: as §1

[2] = cited from earlier work
[3] = Stability of analytes in rat plasma; format: physicochemical; settings: n = 6
[4] = rats, coadministered with sorafenib, versus control group
[5] = rats, empagliflozin […] after sorafenib 100 mg/kg for 7 consecutive days, n = 6
[6] = Autosampler (15 °C) for 6 h, nominal 15 ng/mL
[7] = Autosampler (15 °C) for 6 h, nominal 800 ng/mL
[8] = Autosampler (15 °C) for 6 h, nominal 1,500 ng/mL
[9] = Room temperature for 4 h, nominal 15 ng/mL
[10] = Room temperature for 4 h, nominal 800 ng/mL
[11] = Room temperature for 4 h, nominal 1,500 ng/mL
[12] = Three freeze–thaw cycles (−80 °C to 25 °C), nominal 15 ng/mL
[13] = Three freeze–thaw cycles (−80 °C to 25 °C), nominal 800 ng/mL
[14] = Three freeze–thaw cycles (−80 °C to 25 °C), nominal 1,500 ng/mL
[15] = −80 °C for 30 days, nominal 15 ng/mL
[16] = −80 °C for 30 days, nominal 800 ng/mL
[17] = −80 °C for 30 days, nominal 1,500 ng/mL

SMILES: OC[C@H]1O[C@@H](c2ccc(Cl)c(Cc3ccc(O[C@H]4CCOC4)cc3)c2)[C@H](O)[C@@H](O)[C@@H]1O [Empagliflozin]
- decrease of mRNA expression of Oatp1b2 (Oatp1b2): 37.43%
- lowering of the occurrence of cardiovascular death events [1]: 18%
- inhibition of mRNA expression of Ugt1a7 (Ugt1a7; rat intestine): no significant inhibition
- decrease of mRNA expression of Ugt1a7 (Ugt1a7; rat liver): 40.07%
- AUC(0-t) (in vivo; Sprague-Dawley, rat, in vivo, po, […], AUC0–t, rats, empagliflozin […] after sorafenib 100 mg/kg for 7 consecutive days, n = 6): 563 ± 110 ng·h/mL
- AUC(0-inf) (in vivo; Sprague-Dawley, rat, in vivo, po, […], AUC0–∞, rats, empagliflozin […] after sorafenib 100 mg/kg for 7 consecutive days, n = 6): 586 ± 104 ng·h/mL
- Cmax (in vivo; Sprague-Dawley, rat, in vivo, po, […], Cmax, rats, empagliflozin […] after sorafenib 100 mg/kg for 7 consecutive days, n = 6): 231 ± 78.5 ng/mL
- MRT last (in vivo; Sprague-Dawley, rat, in vivo, po, […], MRT0–t, rats, empagliflozin […] after sorafenib 100 mg/kg for 7 consecutive days, n = 6): 2.86 ± 0.21 h
- MRT inf (in vivo; Sprague-Dawley, rat, in vivo, po, […], MRT0–∞, rats, empagliflozin […] after sorafenib 100 mg/kg for 7 consecutive days, n = 6): 3.44 ± 0.52 h
- Tmax (in vivo; Sprague-Dawley, rat, in vivo, po, […], rats, empagliflozin […] after sorafenib 100 mg/kg for 7 consecutive days, n = 6): 0.4 ± 0.17 h
- Tmax (in vivo; Sprague-Dawley, rat, in vivo, po, […], rats, empagliflozin […] oral, alone, n = 6): 0.28 ± 0.12 h
- half-life (in vivo; Sprague-Dawley, rat, in vivo, po, […], empagliflozin […] after sorafenib 100 mg/kg for 7 consecutive days, n = 6): 3.14 ± 1.09 h
- half-life (in vivo; Sprague-Dawley, rat, in vivo, po, […], empagliflozin […] oral, alone, n = 6): 5.03 ± 2.29 h
- difference in Cmax of empagliflozin (higher than control) (in vivo; rats receiving both drugs versus control group): not statistically significant
- decrease of Vz/F of empagliflozin (in vivo; [4]): 50.68%
- increase of AUC0–t of empagliflozin (in vivo; [4]): 44.65%
- increase of AUC0–∞ of empagliflozin (in vivo; [4]): 30.59%
- CLz (in vivo; [5]): 73 ± 12.5 mL/min/kg
- Vz (in vivo; [5]): 20.18 ± 8.16 L/kg
- Vz (in vivo; rats, empagliflozin […] oral, alone, n = 6): 40.92 ± 16.03 L/kg
- decrease of mRNA expression of P-gp (P-gp; rat intestine): 22.77%
- decrease of mRNA expression of P-gp (P-gp; rat liver): 61.19%
- systemic exposure of each metabolite, of the total drug-related material ([2]; after oral administration, no reference given): less than 10%
- time to highest levels in the body ([2]; following a single oral dose, ref Scheen, 2014): 1.0 to 2.0 h
- dose eliminated in urine unchanged ([2]; ref Scheen, 2014): 11–19%
- Stability: Accuracy (RE%) [3, 6]: 4.78%
- Stability: Mean ± SD measured concentration [3, 6]: 15.72 ± 0.78 ng/mL
- Stability: Accuracy (RE%) [3, 7]: 6.63%
- Stability: Mean ± SD measured concentration [3, 7]: 853.00 ± 50.88 ng/mL
- Stability: Accuracy (RE%) [3, 8]: 3.89%
- Stability: Mean ± SD measured concentration [3, 8]: 1,558.33 ± 99.48 ng/ml
- Stability: Accuracy (RE%) [3, 9]: −0.67%
- Stability: Mean ± SD measured concentration [3, 9]: 14.90 ± 0.91 ng/mL
- Stability: Accuracy (RE%) [3, 10]: 4.71%
- Stability: Mean ± SD measured concentration [3, 10]: 837.67 ± 29.62 ng/mL
- Stability: Accuracy (RE%) [3, 11]: 2.22%
- Stability: Mean ± SD measured concentration [3, 11]: 1,533.33 ± 37.77 ng/ml
- Stability: Accuracy (RE%) [3, 12]: −0.67%
- Stability: Mean ± SD measured concentration [3, 12]: 14.90 ± 0.91 ng/mL
- Stability: Accuracy (RE%) [3, 13]: 6.65%
- Stability: Mean ± SD measured concentration [3, 13]: 853.17 ± 38.25 ng/mL
- Stability: Accuracy (RE%) [3, 14]: 1.11%
- Stability: Mean ± SD measured concentration [3, 14]: 1,516.67 ± 97.50 ng/ml
- Stability: Accuracy (RE%) [3, 15]: 1.56%
- Stability: Mean ± SD measured concentration [3, 15]: 15.23 ± 1.43 ng/mL
- Stability: Accuracy (RE%) [3, 16]: 4.15%
- Stability: Mean ± SD measured concentration [3, 16]: 833.17 ± 38.43 ng/mL
- Stability: Accuracy (RE%) [3, 17]: −1.78%
- Stability: Mean ± SD measured concentration [3, 17]: 1,473.33 ± 93.31 ng/ml
